Most compounds without a hit are left out; they make up all but 3.5% or so of the library.
HIV Rev-RRE inh – disrupts HIV-1 Rev binding to RRE RNA; P05866; Rev peptide-RRE RNA binding, FRET; inhibition, % at 8 µM; actives 0.79% (n = 97,000);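 active = inhibition above the screen-wide mean plus 3 SD, cut at about 35% in these data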
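Test system: Cy5-tagged RRE RNA duplex with fluorescein-tagged Rev peptide; Probe or stimulus: labelled Rev peptide; Schedule: 5 min preincubation and 15 min binding, 25 °C; Signal: FRET fluorescence readout; Evaluation: % inhibition from 671/540 nm acceptor-to-donor ratio, scaled between controls; Control set: DMSO and neomycin B.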
ERb SRC1 inh – blocks coactivator binding to human estrogen receptor beta | TR-FRET ER-beta LBD / SRC1-Cy5 peptide binding; receptor agonist-loaded with 1 µM estradiol | inhibition, % at 25.6 µM | actives 1.3% (n = 86,000);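 active = compounds whose percent inhibition of the receptor-coactivator binding signal exceeds about 50% in the single-dose screen, limit read from the data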
Target sequence (Q92731 whole entry, looked up, the tested form may be a part): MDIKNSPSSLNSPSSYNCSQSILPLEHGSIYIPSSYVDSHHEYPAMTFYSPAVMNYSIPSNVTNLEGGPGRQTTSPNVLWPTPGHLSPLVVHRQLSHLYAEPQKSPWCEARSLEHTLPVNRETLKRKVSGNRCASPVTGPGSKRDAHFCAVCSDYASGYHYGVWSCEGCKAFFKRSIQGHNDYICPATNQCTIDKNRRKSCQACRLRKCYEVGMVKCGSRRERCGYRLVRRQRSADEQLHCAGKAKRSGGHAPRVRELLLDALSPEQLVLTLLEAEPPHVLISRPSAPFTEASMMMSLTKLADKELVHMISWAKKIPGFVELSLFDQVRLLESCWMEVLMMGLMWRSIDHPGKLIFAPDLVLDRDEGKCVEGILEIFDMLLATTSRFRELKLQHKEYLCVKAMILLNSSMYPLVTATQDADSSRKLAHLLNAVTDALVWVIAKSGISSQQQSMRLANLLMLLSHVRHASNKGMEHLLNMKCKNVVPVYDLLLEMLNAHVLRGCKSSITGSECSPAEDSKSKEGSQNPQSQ
ERa coact pot – enhances coactivator binding to human estrogen receptor alpha. P03372. TR-FRET ERalpha-LBD/SRC-Cy5 coactivator binding, 2 h; 100 = basal binding, no effect. coactivator binding (% of control), % at 25.6 µM. actives 1.3% (n = 86,000); in the data active = activity above about 200%;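 note: binding measured in presence of low estradiol as agonist stimulus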
sEH inh – soluble epoxide hydrolase (human) inhibition | P34913 | recombinant human sEH enzymatic activity assay | inhibition, % at 2 µM | actives 0.34% (n = 91,000) | AID 707; in the data active = inhibition above about 80%
sEH act – activators of human soluble epoxide hydrolase. actives 0.04% (n = 91,000). purified human sEH enzymatic activity, activator screen. activation, % at 2 µM; in the data active = activation above about 37%
ERa SRC1 inh – blocks coactivator binding to human estrogen receptor alpha; P03372; TR-FRET ER-alpha LBD / SRC-1 peptide, estradiol-bound; inhibition, % at 25.6 µM; actives 1.7% (n = 86,000); in the data active = inhibition above about 50%
Each line names hits and unclear results; the compound was inactive in the other large screens; [ ] = dose if it differs, or a comment.

CC(=O)C1=C(C)NC(SCC(=O)c2ccc(C)cc2)=C(C#N)C1c1ccco1 (configuration not stated)	none
O=C(COC(=O)C1CCCN1C(=O)c1cccs1)Nc1ccc2c(c1)OCO2 (configuration not stated)	ERa SRC1 inh 51.6[fluorescence artefact?]
NC(=O)c1sc2nc3c(c(-c4ccco4)c2c1N)CCC3	ERb SRC1 inh 54[fluorescence artefact?]
Cc1cccc(N=C2NC(=O)/C(=C3/C(=O)N(C)c4ccccc43)S2)c1C	ERa SRC1 inh 61.4
CCc1sc(C(=O)Nc2ccsc2C(=O)OC)cc1Br	ERa coact pot 236.7 (no result: HIV Rev-RRE inh, sEH inh, sEH act)
COCCCNC(=O)c1c(NC(=O)c2cccs2)sc2c1CCCC2	ERa coact pot 331[fluorescence artefact?]
COc1ccc(-c2ccc(-c3noc(C)n3)c(OC)n2)cc1	none
CCc1c(C)sc(NC(=O)c2cc(-c3ccc(OC)c(OC)c3)on2)c1C#N	none
CCOc1ccc(-n2nc3ccc(NC(=O)c4ccc5c(c4)OCCO5)cc3n2)cc1	none
C=CCOC(=O)COc1ccc2c(C)c(C)c(=O)oc2c1C	none
COc1ccc(S(=O)(=O)C(C#N)c2nc3ccccc3nc2N2CCCC(C)C2)cc1 (configuration not stated)	HIV Rev-RRE inh 38
CCn1c2ccccc2c2cc(C3C(C#N)=C(C)NC(C)=C3C#N)ccc21	ERa coact pot 215
C=CCn1c(=O)/c(=C/c2ccc(C)o2)s/c1=C(/C#N)C(=O)c1ccccc1	HIV Rev-RRE inh 118[fluorescence artefact?]
O=C(O)c1ccccc1-c1ccccc1C(=O)NCCCO	sEH act 37.1
Cc1cccc(N2CCN(c3nc4ccccc4n4cnnc34)CC2)c1C	ERa SRC1 inh 54
C[C@]12CC[C@@H]3c4ccc(OC(=O)c5ccccc5)cc4CC[C@H]3[C@@H]1CC[C@@H]2O	ERa coact pot 298 (no result: HIV Rev-RRE inh, sEH inh, sEH act)
CCOC(=O)C1CCCN(c2ncnc3c2[nH]c2cccc(OC)c23)C1 (configuration not stated)	none
CCOC(=O)c1cn2c3c(c(F)c(F)c(F)c3c1=O)SC(N1CCCC1)=N2	ERa coact pot 268[fluorescence artefact?] (no result: HIV Rev-RRE inh, sEH inh, sEH act)
CCSC1=C(C#N)C(c2ccc(F)cc2)CC(=O)N1 (configuration not stated)	none
CCC(=O)Nc1ccc(C(=O)Cn2nc(C(=O)O)c3ccccc3c2=O)cc1	ERb SRC1 inh 61, ERa SRC1 inh 77[fluorescence artefact?] (no result: HIV Rev-RRE inh, sEH inh, sEH act)
CCOC(=O)C1=C(O)/C(=C/c2ccc(C)o2)SC1=NC(=O)c1ccccc1C	HIV Rev-RRE inh 69, ERa SRC1 inh 64[fluorescence artefact?]
CCCn1cnc2c(c1=O)c1nc3ccccc3nc1n2CCC1=CCCCC1	none
COC(=O)c1cc2sc(Cl)cc2n1CC(=O)NCCC(C)C	ERa coact pot 226.3[fluorescence artefact?]
Cn1cccc1Cc1nnc(SCC(=O)N2CCOCC2)n1-c1ccc(F)cc1	none
c1coc(CNc2c3c(nc4ccccc24)CCC3)c1	HIV Rev-RRE inh 36
Cc1cc(C)nc(Nc2n[nH]c(COc3cccc4ccccc34)n2)n1	none
c1coc(-c2nn3c(-c4ccco4)nnc3s2)c1	ERb SRC1 inh 55, ERa SRC1 inh 58[fluorescence artefact?]
CCN(C(=O)c1ccccc1Cl)c1ccccc1	none
COc1ccccc1N1CCN(C(=O)c2ccc3nc(-c4ccco4)c(-c4ccco4)nc3c2)CC1	ERb SRC1 inh 66.3, ERa SRC1 inh 67.9[fluorescence artefact?]
O=c1oc2ccccc2cc1-c1nc2ccccc2o1	none (no result: ERb SRC1 inh, ERa coact pot, ERa SRC1 inh)
O=C(O)c1ccccc1-c1ccc(/C=c2\sc3nc4cc(Br)cnc4n3c2=O)o1	HIV Rev-RRE inh 99[fluorescence artefact?] (no result: ERb SRC1 inh, ERa coact pot, ERa SRC1 inh)
CC(=O)c1cccc(NC(=O)C2CCCCC2)c1	ERa coact pot 262.7
NC(=O)c1sc2nc(-c3ccco3)ccc2c1N	none (no result: ERb SRC1 inh, ERa coact pot, ERa SRC1 inh)
O=C(Cc1cccs1)Nc1ccc(C(=O)O)cc1	none
C#CCSc1nccc(-c2nn(-c3ccc(C)cc3)ccc2=O)n1	none
CC(C)Cn1cnc2c(c1=O)c1nc3ccccc3nc1n2Cc1ccc2c(c1)OCO2	none (no result: HIV Rev-RRE inh, sEH inh, sEH act)
O=C1Nc2ccccc2C12OCC1(CO2)COC2(OC1)C(=O)Nc1ccccc12 (configuration not stated)	none
CCOC(=O)N1CCN(CCC(=O)Nc2ccccc2OC)CC1	none
CCOC(=O)N1CCC(NC(=O)Cn2ncn3c(cc4sc(CC)cc43)c2=O)CC1	ERb SRC1 inh 57.5[fluorescence artefact?] (no result: HIV Rev-RRE inh, sEH inh, sEH act)
